Activity calls are given as the source filed them. No cut-off for these calls is given here.
How the values were obtained:
LLC-PK1 [1] = test: Induction of apoptosis in pig LLC-PK1 cells at 0.192 to 0.384 mM after 24 hrs electoporated in presence of compound; assay type: functional, cell-based; conditions: Sus scrofa
Summary of the method: (§1)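 LLC-PK1 cells were electroporated with or without aminoglycoside at increasing concentrations, up to 0.384 mM, present during the pulse. Cells were then returned to aminoglycoside-free medium. Apoptotic nuclei were enumerated 24 h later. Values are mean ± SD, n = 3, by two-tailed ANOVA against controls.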

LLC-PK1 [2] = test: Induction of apoptosis in pig LLC-PK1 cells at 0.064 mM after 24 hrs electoporated in presence of compound; assay type: functional, cell-based; conditions: Sus scrofa; summary of the method: as §1
Homo sapiens = test: Drug uptake in human at 15 mg/kg; assay type: ADME, organism-based; parameters: dose 15 mg/kg; conditions: in vivo
LLC-PK1 [3] = test: Induction of apoptosis in pig LLC-PK1 cells at 6 mM after 1 day by DAPI staining; assay type: functional, cell-based; conditions: Sus scrofa
Summary of the method: (§2)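 LLC-PK1 cells were incubated without drug or with 2 mM or 6 mM aminoglycoside for up to 3 days. Nuclei were stained with DAPI, and the percentage of apoptotic nuclei was counted by microscopy. Camptothecin at 14.3 μM served as positive control. Values are mean ± SD, n = 3, by two-tailed ANOVA against matched controls.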

LLC-PK1 [4] = test: Induction of apoptosis in pig LLC-PK1 cells at 6 mM after 2 days by DAPI staining; assay type: functional, cell-based; conditions: Sus scrofa; summary of the method: as §2
LLC-PK1 [5] = test: Induction of apoptosis in pig LLC-PK1 cells at 6 mM after 3 days by DAPI staining; assay type: functional, cell-based; conditions: Sus scrofa; summary of the method: as §2
LLC-PK1 [6] = test: Induction of necrosis in pig LLC-PK1 cells assessed as lactate dehydrogenase release; assay type: functional, cell-based; conditions: Sus scrofa
LLC-PK1 [7] = test: Induction of apoptosis in pig LLC-PK1 cells upto 9 mM after 2 days by DAPI staining; assay type: functional, cell-based; conditions: Sus scrofa
Summary of the method: (§3)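 LLC-PK1 cells were incubated for 48 h over a concentration series: 0 to 3 mM, or 3 to 9 mM. Apoptotic nuclei were scored as a percentage by DAPI staining under the microscope. Values are mean ± SD, n = 3, by two-tailed ANOVA against drug-free cells.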

LLC-PK1 [8] = test: Induction of apoptosis in pig LLC-PK1 cells at 2 mM by DAPI staining; assay type: functional, cell-based; conditions: Sus scrofa, TDE = time-dependent effect; summary of the method: as §2
LLC-PK1 [9] = test: Induction of apoptosis in pig LLC-PK1 cells assessed as caspase 3 activity at 2 mM after 2 days […]; assay type: functional, cell-based; conditions: Sus scrofa
Summary of the method: (§4)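 Renal LLC-PK1 cells were incubated up to 3 days with 2 mM drug in continuous exposure. Caspase 3 activity was measured with the fluorogenic substrate N-acetyl-Asp-Glu-Val-Asp-7-amido-4-methylcoumarin and expressed as % of matched untreated controls. The positive control was camptothecin at 14.3 μM. Values are mean ± SD, n = 3, by two-tailed ANOVA against matched controls.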

LLC-PK1 [10] = test: Induction of apoptosis in pig LLC-PK1 cells assessed as caspase 3 activity at 2 mM after 1 day […]; assay type: functional, cell-based; conditions: Sus scrofa; summary of the method: as §4
LLC-PK1 [11] = test: Induction of apoptosis in pig LLC-PK1 cells at 0.1mM after 24 hrs electoporated in presence of compound; assay type: functional, cell-based; conditions: Sus scrofa; summary of the method: as §1
LLC-PK1 [12] = test: Induction of apoptosis in pig LLC-PK1 cells measured at 0 to 3 mM after 2 days by DAPI staining; assay type: functional, cell-based; conditions: Sus scrofa; summary of the method: as §3

Which Activity (LLC-PK1 [1]) does the source give for `CN[C@@H]1[C@@H](O)[C@@H](O[C@@H]2[C@@H](O)[C@H](O[C@H]3O[C@H](CN)[C@@H](O)[C@H](O)[C@H]3O)[C@@H](N)C[C@H]2NC(=O)[C@@H](O)CN)OC[C@]1(C)O` here?
Its Activity is “Active”.

Which Activity (LLC-PK1 [2]) does the source give for `NC[C@@H]1O[C@H](O[C@H]2[C@@H](O)[C@H](O[C@@H]3[C@@H](O)[C@H](N)C[C@H](N)[C@H]3O[C@H]3O[C@H](CN)[C@@H](O)[C@H](O)[C@H]3N)O[C@@H]2CO)[C@H](N)[C@@H](O)[C@@H]1O` here?
The Activity was “Active”.

Which Drug uptake (Homo sapiens) does the source give for GENTAMICIN [listing 1 of 2 here] here?
Its Drug uptake is 8.56 µmol/kg.

Which results are given for `NCC[C@H](O)C(=O)N[C@@H]1C[C@H](N)[C@@H](O[C@H]2O[C@H](CN)[C@@H](O)[C@H](O)[C@H]2O)[C@H](O)[C@H]1O[C@H]1O[C@H](CO)[C@@H](O)[C@H](N)[C@H]1O` [AMIKACIN]?
Activity (LLC-PK1 [3]): inactive; Activity (LLC-PK1 [4]): inactive; Activity (LLC-PK1 [5]): Active; Drug uptake (Homo sapiens): 25.6 µmol/kg; Activity (LLC-PK1 [6]): inactive; Activity (LLC-PK1 [7]): inactive

Which Activity (LLC-PK1 [8]) does the source give for GENTAMICIN [listing 2 of 2 here] here?
The Activity was “tde”.

And the Activity (LLC-PK1 [9])?
Its Activity is “Active”.

What about the Activity (LLC-PK1 [10]) of the same compound?
Its Activity is “Active”.

And the Activity (LLC-PK1 [11])?
Its Activity is “Active”.

What about the Activity (LLC-PK1 [12]) of the same compound?
The Activity was “Dose-dependent effect”.
